Screens (PubChem)
Hits are enriched below; roughly 4.9% of the tested compounds scored in any of these assays.
NPY Y1 blocker: blocks the human neuropeptide Y Y1 receptor; HEK293-CNG Y1 cells, membrane potential fluorescence; NPY at EC95, then isoproterenol; P25929; AID 1040; inhibition, % at 3.6 µM; 200,000 tested, 1% active;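 active means inhibition above the campaign mean inhibition of all tested compounds plus 3 SD, cut at about 20% in these data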;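 further: 0% = DMSO wells given NPY plus isoproterenol and 100% = isoproterenol alone without NPY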
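Material: HEK293 Y1/CNG channel cell line | Also added: NPY (25 nM), isoproterenol (1 µM), Ro 20-1724 (25 µM) | Compound: One concentration, 3.6 µM, in 0.4% DMSO | Schedule: 3 h dye uptake, 1 h room-temperature compound, 45 min post-isoproterenol | Signal: Membrane-potential fluorescent dye readout | Read-out: % inhibition of NPY effect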
WT yeast gro inh: growth inhibition of WT yeast, mitochondrial fusion screen; mitochondrial fusion phenotypic screen, WT strain; inhibition, % at 10 µM; 190,000 tested, 2.1% active; in the data active means inhibition above about 58%; tested in S. cerevisiae
NPY2 pot ag: potentiators or agonists of human neuropeptide Y receptor Y2; P49146; cells expressing NPY-Y2, potentiator/agonist read-out; activation, % at 3.6 µM; 220,000 tested, 0.45% active; AID 1359; in the data active means activation above about 27%;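 further: cells stimulated with NPY near EC25 plus isoproterenol at EC100; 0% = vehicle plus submaximal agonist and 100% = vehicle plus saturating agonist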
Target sequence (P49146 whole entry, looked up): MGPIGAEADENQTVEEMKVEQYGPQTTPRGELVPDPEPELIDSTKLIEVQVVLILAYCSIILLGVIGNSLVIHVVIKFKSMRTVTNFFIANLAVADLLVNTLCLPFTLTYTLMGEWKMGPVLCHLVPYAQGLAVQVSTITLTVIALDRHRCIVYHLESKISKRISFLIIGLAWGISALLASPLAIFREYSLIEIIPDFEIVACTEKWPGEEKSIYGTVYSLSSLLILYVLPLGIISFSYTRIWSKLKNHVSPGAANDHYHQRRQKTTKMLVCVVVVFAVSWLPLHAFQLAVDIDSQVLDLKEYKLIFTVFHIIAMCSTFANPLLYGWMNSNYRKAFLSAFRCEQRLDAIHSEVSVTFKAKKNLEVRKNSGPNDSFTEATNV
RAM network inh: inhibitors of the yeast RAM network | S. cerevisiae dse1pr::URA3 reporter, 5-FOA growth OD615, 2 d; analog-sensitive cbk1-as2 kinase mutant strain | inhibition, % at 50 µM | AID 868 | 190,000 tested, 1.8% active;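 active means inhibition above a set limit, 3 SD over mean compound inhibition, cut at about 8.4% in these data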;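 further: 0% = DMSO-only wells with no growth and 100% = 10 µM 1-NA-PP1 full growth; inhibition rescues growth on 5-FOA so higher OD means more RAM inhibition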
NPY-Y2 antag: antagonists of human neuropeptide Y receptor Y2; P49146; NPY-Y2 expressing cells, antagonist mode; inhibition, % at 2.7 µM; 140,000 tested, 0.99% active; in the data active means inhibition above about 17%;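 further: 0% = vehicle with agonist challenge and 100% = reference antagonist with challenge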
NPY1 pot ag: human NPY-Y1 potentiation or agonism, primary screen; P25929; NPY-Y1 expressing cells, potentiator/agonist activation; activation, % at 3.6 µM; 220,000 tested, 0.37% active; AID 1304; in the data active means activation above about 33%, passing the limit was not always enough;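 further: cells stimulated with NPY at EC10 then isoproterenol at EC100; 0% = low agonist plus stimulus and 100% = saturating agonist plus stimulus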
An asterisk follows results filed as active; nt = no result given.

SMILES	NPY Y1 blocker	WT yeast gro inh	NPY2 pot ag	RAM network inh	NPY-Y2 antag	NPY1 pot ag
CC(NCC(O)COCCC12CC3CC(CC(C3)C1)C2)c1ccccc1 (configuration not stated)	17.4	75.9*	-12.0	-0.5	nt	-22.5
Cc1ccccc1NC(=S)N(C)Cc1cccs1	-16.9	2.2	100.8*	1.8	-0.8	103.7*
Cn1c(/C=C/N2CCOCC2)c(C(=O)c2ccc(Br)cc2)c(=O)n(C)c1=O	-7.3	76.9*	-5.6	1.5	-0.4	7.5
O=C(NC(=S)NCCC1=CCCCC1)c1ccc(Br)o1	8.7	75.9*	-13.3	0.0	nt	-27.2
O=C(O)C1CC=CCC1C(=O)Nc1cccc(F)c1 (configuration not stated)	-1.4	2.6	-9.4	0.8	2.7	1.6
Cc1ccc2nc(NC(=O)C3=NN(c4ccccc4)C(=O)CC3)sc2c1	8.8	31.0	6.5	1.9	3.2	-18.0
O=C1C(Cc2ccccc2)SC(=Nc2ccccc2)N1c1ccccc1 (configuration not stated)	-2.7	19.1	-4.9	5.2	0.7	17.2
Cc1ccccc1S(=O)(=O)c1c(C)cc(C)n(CC(C)C)c1=O	1.9	67.8*	-9.7	0.1	5.9	-16.1
Cn1c(=O)cc(OCCCC(=O)N2CCN(c3ccccc3)CC2)c2ccccc21	2.3	58.2*	-10.8	0.9	4.9	-26.7
NC(=S)N/N=C/c1ccccc1OCCSc1ccc(Cl)cc1	-1.5	64.3*	-3.8	2.3	2.3	0.7
O=C(c1ccccc1)c1nc2ccccc2n(CCCn2c(=O)c(C(=O)c3ccccc3)nc3ccccc32)c1=O	7.9	2.5	9.0	9.6*	-3.1	10.2
O/N=C(\c1ccc(Cl)cc1Cl)c1ncc(C(F)(F)F)cc1Cl	3.9	85.1*	7.0	-1.1	11.1	10.6
NC(=O)c1cccc(N=Cc2cc(Cl)cc(Cl)c2O)c1	-1.7	9.7	8.4	-1.3	nt	6.6
Cc1ccccc1Cn1c(=N)n(CC(O)c2ccco2)c2ccccc21 (configuration not stated)	25.4*	5.0	-7.3	1.2	22.8*	-21.3
Cc1ccc(S(=O)(=O)c2nc(Nc3nccs3)sc2Cl)cc1	7.6	62.0*	-2.0	2.0	7.8	-14.0
O=C(Cn1nc(-c2ccc(N3CCOCC3)c([N+](=O)[O-])c2)c2ccccc2c1=O)N1CCCCC1	25.4*	-4.0	-35.1	0.3	56.8*	-14.1
Nc1[nH]c(=S)[nH]c(=O)c1-c1ccccc1	9.7	-8.6	4.0	1.4	-0.3	7.0
CCn1c(SCC(=O)N2CCCc3ccccc32)nc2c(c1=O)SC(C)C2 (configuration not stated)	1.0	9.2	-11.4	1.4	nt	14.1
CCN(CC)S(=O)(=O)c1ccc2c(c1)nc(CCC(=O)Nc1ccc(N3CCOCC3)cc1)n2C	4.1	12.0	-15.6	2.8	nt	7.4
O=C(O)c1cc([N+](=O)[O-])ccc1NCc1ccccc1Cl	19.0	1.8	-33.0	2.5	nt	-25.9
Cn1nnc2c[n+](CC(=O)c3ccc4ccccc4c3)cc(Br)c21	nt	nt	57.0*	nt	nt	47.2*
O=C(NCCCN1CCN(c2ccccc2F)CC1)C1CCN(S(=O)(=O)N2CCOCC2)CC1	-1.2	8.5	3.9	0.4	1.8	5.0
CCOC(=O)c1c(-c2ccc(C)o2)csc1NC(=S)NC(=O)c1ccc(F)cc1	-1.4	-7.8	0.1	10.8*	1.8	8.0
O=C(Nc1nc(-c2ccccn2)cs1)c1ccc2c(c1)OCCO2	-1.5	68.5*	-23.9	1.4	nt	-24.5
O=C(Nc1nnc(C2CC2)o1)c1ccc(S(=O)(=O)N2CCc3ccccc3C2)cc1	-1.0	63.8*	-18.4	0.6	nt	-4.7
SMILES	NPY Y1 blocker	WT yeast gro inh	NPY2 pot ag	RAM network inh	NPY-Y2 antag	NPY1 pot ag
CCOCCCNS(=O)(=O)c1ccc2c(c1)oc(=O)n2CC(=O)OCC	7.8	27.6	4.0	-0.3	0.1	-19.2
CC12CC3CC(C)(C1)CC(CN1CCOCC1)(C3)C2	-5.7	-14.9	-3.9	-0.2	6.9	11.2
Cc1cc(C#N)c(C)n1-c1cc(C(F)(F)F)ccc1N1CCOCC1	21.2*	5.7	-16.6	5.2	20.2*	-13.1
CCOC(=O)CC(=O)CSc1nc2c(sc(=S)n2-c2ccc(OCC)cc2)c(=O)[nH]1	-3.6	9.8	-14.5	8.7*	4.3	-26.5
O=C(O)c1ccc(-c2nc(-c3ccccc3)c(-c3cccs3)[nH]2)cc1	nt	nt	-31.5	nt	nt	6.9
Cc1c(OCc2ccccc2)cccc1OCc1ccccc1	11.7	65.6*	0.7	3.1	9.3	-28.6
Cc1cccc(/C=N\Nc2cn[nH]c(=O)c2Cl)c1	4.3	-10.6	-5.8	9.8*	0.8	11.5
O=C(Nc1ccccc1N1CCOCC1)C1(c2ccc(Cl)cc2)CCC1	6.7	46.5	-6.1	9.2*	nt	1.0
COc1ccc2cc3cc(C(=O)NCCN4CCN(c5ccccc5F)CC4)oc3nc2c1	5.4	16.0	-15.1	0.3	4.6	-4.4
C(=N\N1CCN(C2c3ccccc3-c3ccccc32)CC1)/c1ccccn1	9.9	66.7*	-4.9	2.0	9.4	-10.5
O=C(/C=C/c1ccccc1)NC(=S)N1CCSCC1	5.9	-17.1	-4.6	-0.2	nt	15.1
CCCS(=O)(=O)c1c(S(=O)(=O)CCC)c2ccccn2c1C(=O)OC	-0.2	0.8	15.8	2.7	3.6	21.7
O=C(COc1ccc(Cl)cc1Cl)NCCC1=CCCCC1	16.1	65.8*	-8.5	1.4	3.0	0.3
COc1ccc(CNCC(O)(c2ccc(Cl)cc2)c2ccc(Cl)cc2)cc1	12.1	-4.6	-9.8	-0.1	6.3	-17.2
Cc1ccc(S(=O)(=O)/N=C(/Nc2nc(C)cc(C)n2)N2CCOCC2)cc1	25.2*	-3.7	-6.0	nt	-3.3	0.1
O=C(CSc1nc2ccccc2s1)Nc1cc(S(=O)(=O)N2CCOCC2)ccc1Cl	1.3	26.8	-5.4	5.4	3.9	-25.2
O=[N+]([O-])c1ccc(O)c(-c2nc(-c3ccccc3)c(-c3cccs3)[nH]2)c1	-5.9	72.2*	10.0	1.8	2.8	-0.1
Cc1ccc(C(=O)Nn2c(O)c(C=C3N=c4ccccc4=N3)sc2=S)cc1	3.1	19.5	-19.2	8.2	2.0	-27.0
CC1=CC(C)(C)N(S(=O)(=O)c2ccc(C)cc2)c2cc(C)ccc21	13.3	75.6*	9.1	5.9	16.5	-32.4
CC(=O)Nc1nc(S(=O)(=O)c2ccc(C)cc2)c(Cl)s1	1.6	-31.4	9.1	2.9	-2.2	-33.3
CC(=O)N(Cc1cc2c(C)cc(C)cc2[nH]c1=O)C1CCCCC1	1.8	98.5*	11.9	-2.0	4.6	-9.6
COc1ccc(CC(=O)NC(=S)Nc2ccc(S(N)(=O)=O)cc2)cc1	7.8	2.1	-11.1	0.8	4.0	-18.9
Cc1ccccc1-c1nc(CN2CCC(C(=O)NCCCN3CCCC3)CC2)c(C)o1	6.1	3.8	4.3	-1.3	3.1	-22.9
